Results from ChEMBL document CHEMBL1134845, “Syntheses and biological activities of a novel group of steroidal derived inhibitors for human Cdc25A protein phosphatase” (J Med Chem, 2001).

Assays:
A549 = assay: Growth inhibitory activity was determined against A549/ATCC cancer cell line of non-small cell lung cancer; assay type: functional, Homo sapiens
Procedure, shortened: (§1)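 NCI 60 human tumour cell line screen run at the National Cancer Institute. Cell growth and viability read with the protein stain sulforhodamine B, which binds basic amino acids of cells left attached after washing. […] MG MID is the mean GI50 calculated over all panels.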

COLO 205 = assay: Growth inhibitory activity was determined against COLO 205 cancer cell line colon cancer; assay type: functional, Homo sapiens; procedure, shortened: as §1
[1] = molecular target: T1, M-phase inducer phosphatase 1 (Homo sapiens) (UniProt P30304); assay: Inhibitory activity tested against cell division cycle 25A (assay using p-nitro phenyl phosphate (pNPP) as substrate)
T1 sequence (whole entry): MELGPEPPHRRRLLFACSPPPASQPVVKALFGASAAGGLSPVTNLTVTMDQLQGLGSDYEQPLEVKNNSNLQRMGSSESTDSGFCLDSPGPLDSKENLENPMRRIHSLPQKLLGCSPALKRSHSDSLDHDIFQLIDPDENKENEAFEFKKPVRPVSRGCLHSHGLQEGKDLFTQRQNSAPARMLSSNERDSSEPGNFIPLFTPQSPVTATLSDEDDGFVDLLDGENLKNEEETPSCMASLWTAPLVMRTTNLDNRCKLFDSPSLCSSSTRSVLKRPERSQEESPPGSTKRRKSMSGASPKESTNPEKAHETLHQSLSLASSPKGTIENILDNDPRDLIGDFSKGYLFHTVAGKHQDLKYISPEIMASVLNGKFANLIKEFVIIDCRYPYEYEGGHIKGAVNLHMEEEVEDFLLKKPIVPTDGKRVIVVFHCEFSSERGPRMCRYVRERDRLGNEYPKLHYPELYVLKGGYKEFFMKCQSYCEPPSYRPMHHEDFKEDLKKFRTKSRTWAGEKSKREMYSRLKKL

[2] = molecular target: T1, M-phase inducer phosphatase 1 (Homo sapiens); assay: (§2) Inhibitory activity tested against cell division cycle 25A (assay using fluorescein diphosphate (FDP) as substrate)
Procedure, shortened: (§3)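 Recombinant human GST-Cdc25A fusion protein, each batch calibrated so that FDP was dephosphorylated linearly over 20 min. Fluorescein diphosphate was the substrate. Reactions ran 15 min at 25 °C in the dark and were stopped with sodium orthovanadate. Fluorescein monophosphate was read at 485 nm excitation and 530 nm emission. IC50 came from at least two independent runs, each in triplicate.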

HT-29 [3] = assay: Inhibition of colon cancer in HT-29 cancer cell lines; assay type: functional; conditions: Homo sapiens
Procedure, shortened: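 Soft agar clonogenic assay of anchorage-independent growth, using HT-29 colon and A549 lung adenocarcinoma cells. The value is the compound concentration that cut colony number to 50% of control.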

HCC 2998 = assay: Growth inhibitory activity was determined against HCC2998 cancer cell line colon cancer; assay type: functional, Homo sapiens; procedure, shortened: as §1
LOX IMVI = assay: Growth inhibitory activity was determined against LOX IMVI cancer cell line of melanoma; assay type: functional, Homo sapiens; procedure, shortened: as §1
OVCAR-3 [4] = assay: Inhibition of Ovarian cancer in OVCAR-3 cancer cell lines; assay type: functional; conditions: Homo sapiens
NCI-H23 = assay: Growth inhibitory activity was determined against NCI-H23 cancer cell line of non-small cell lung cancer; assay type: functional, Homo sapiens; procedure, shortened: as §1
NCI-H522 = assay: Growth inhibitory activity was determined against NCI-H522 cancer cell line of non-small cell lung cancer; assay type: functional; conditions: Homo sapiens; procedure, shortened: as §1
NCI/ADR-RES [5] = assay: Inhibition of Breast cancer in NCI/ADR-RES cancer cell lines; assay type: functional; conditions: Homo sapiens
OVCAR-8 [6] = assay: Inhibition of Ovarian cancer in OVCAR-8 cancer cell lines; assay type: functional; conditions: Homo sapiens
PC-3 [7] = assay: Inhibition of Prostate cancer in PC-3 cancer cell lines; assay type: functional; conditions: Homo sapiens
SN12C [8] = assay: Inhibition of Renal cancer in SN12C cancer cell lines; assay type: functional; conditions: Homo sapiens
SF-539 = assay: Growth inhibitory activity was determined against SF-539 cancer cell line of CNS cancer; assay type: functional; conditions: Homo sapiens; procedure, shortened: as §1
SF-268 = assay: Growth inhibitory activity was determined against SF-268 cancer cell line of CNS cancer; assay type: functional; conditions: Homo sapiens; procedure, shortened: as §1
SK-MEL-5 = assay: Growth inhibitory activity was determined against SK-MEL-5 cancer cell line of melanoma; assay type: functional, Homo sapiens; procedure, shortened: as §1
T47D [9] = assay: Inhibition of Breast cancer in T-47D cancer cell lines; assay type: functional; conditions: Homo sapiens
UO-31 [10] = assay: Inhibition of Renal cancer in UO-31 cancer cell lines; assay type: functional; conditions: Homo sapiens
U-251 = assay: Growth inhibitory activity was determined against U-251 cancer cell line of CNS cancer; assay type: functional; conditions: Homo sapiens; procedure, shortened: as §1
786-0 [11] = assay: Inhibition of Renal cancer in 786-0 cancer cell lines; assay type: functional; conditions: Homo sapiens
BT-549 (Homo sapiens) [12] = assay: Inhibition of Breast cancer in BT-549 cancer cell lines
[13] = molecular target: Receptor-type tyrosine-protein phosphatase C, CD45 (Homo sapiens) (UniProt P08575); assay: Inhibitory activity tested against human CD45 receptor-type tyrosine-protein phosphatase C
786-0 [14] = assay: Growth inhibitory activity was determined against 786-0 cancer cell line of renal cancer; assay type: functional; conditions: Homo sapiens; procedure, shortened: as §1
[15] = molecular target: T2, M-phase inducer phosphatase 1 (Homo sapiens, UniProt P30304); assay: as §2
T2 sequence (P30304 whole entry): T1 sequence (whole entry)
Procedure, shortened: as §3, with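 “orthovanadate.” for “orthovanadate. Fluorescein monophosphate was read at 485 nm excitation and 530 nm emission.”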

HT-29 [16] = assay: Growth inhibitory activity was determined against HT-29 cancer cell line colon cancer; assay type: functional, Homo sapiens; procedure, shortened: as §1
NCI/ADR-RES [17] = assay: Growth inhibitory activity was determined against NCI/ADR-RES cancer cell line of Breast cancer; assay type: functional, Homo sapiens; procedure, shortened: as §1
OVCAR-8 [18] = assay: Growth inhibitory activity was determined against OVCAR-8 cancer cell line of Ovarian cancer; assay type: functional; conditions: Homo sapiens; procedure, shortened: as §1
PC-3 [19] = assay: Growth inhibitory activity PC-3 cancer cell line of Prostate cancer; assay type: functional; conditions: Homo sapiens; procedure, shortened: as §1
SN12C [20] = assay: Growth inhibitory activity was determined against SN12C cancer cell line of renal cancer; assay type: functional; conditions: Homo sapiens; procedure, shortened: as §1
UO-31 [21] = assay: Growth inhibitory activity was determined against UO-31 cancer cell line of renal cancer; assay type: functional; conditions: Homo sapiens; procedure, shortened: as §1
T47D [22] = assay: Growth inhibitory activity was determined against T-47D cancer cell line of Breast cancer; assay type: functional, Homo sapiens; procedure, shortened: as §1
OVCAR-3 [23] = assay: Growth inhibitory activity was determined against OVCAR-3 cancer cell line of Ovarian cancer; assay type: functional; conditions: Homo sapiens; procedure, shortened: as §1
BT-549 (Homo sapiens) [24] = assay: Growth inhibitory activity was determined against BT-549 cancer cell line of Breast cancer
[25] = molecular target: Receptor-type tyrosine-protein phosphatase C, CD45 (Homo sapiens) (UniProt P08575); assay: Inhibitory activity tested against human CD45 (receptor-type tyrosine-protein phosphatase C)
[26] = molecular target: T3, Receptor-type tyrosine-protein phosphatase C (Homo sapiens, UniProt P08575); assay: Inhibitory activity tested against Human CD45 Phosphatase (assay using p-nitrophenyl phosphate (pNPP) as substrate)
T3 sequence (P08575 whole entry): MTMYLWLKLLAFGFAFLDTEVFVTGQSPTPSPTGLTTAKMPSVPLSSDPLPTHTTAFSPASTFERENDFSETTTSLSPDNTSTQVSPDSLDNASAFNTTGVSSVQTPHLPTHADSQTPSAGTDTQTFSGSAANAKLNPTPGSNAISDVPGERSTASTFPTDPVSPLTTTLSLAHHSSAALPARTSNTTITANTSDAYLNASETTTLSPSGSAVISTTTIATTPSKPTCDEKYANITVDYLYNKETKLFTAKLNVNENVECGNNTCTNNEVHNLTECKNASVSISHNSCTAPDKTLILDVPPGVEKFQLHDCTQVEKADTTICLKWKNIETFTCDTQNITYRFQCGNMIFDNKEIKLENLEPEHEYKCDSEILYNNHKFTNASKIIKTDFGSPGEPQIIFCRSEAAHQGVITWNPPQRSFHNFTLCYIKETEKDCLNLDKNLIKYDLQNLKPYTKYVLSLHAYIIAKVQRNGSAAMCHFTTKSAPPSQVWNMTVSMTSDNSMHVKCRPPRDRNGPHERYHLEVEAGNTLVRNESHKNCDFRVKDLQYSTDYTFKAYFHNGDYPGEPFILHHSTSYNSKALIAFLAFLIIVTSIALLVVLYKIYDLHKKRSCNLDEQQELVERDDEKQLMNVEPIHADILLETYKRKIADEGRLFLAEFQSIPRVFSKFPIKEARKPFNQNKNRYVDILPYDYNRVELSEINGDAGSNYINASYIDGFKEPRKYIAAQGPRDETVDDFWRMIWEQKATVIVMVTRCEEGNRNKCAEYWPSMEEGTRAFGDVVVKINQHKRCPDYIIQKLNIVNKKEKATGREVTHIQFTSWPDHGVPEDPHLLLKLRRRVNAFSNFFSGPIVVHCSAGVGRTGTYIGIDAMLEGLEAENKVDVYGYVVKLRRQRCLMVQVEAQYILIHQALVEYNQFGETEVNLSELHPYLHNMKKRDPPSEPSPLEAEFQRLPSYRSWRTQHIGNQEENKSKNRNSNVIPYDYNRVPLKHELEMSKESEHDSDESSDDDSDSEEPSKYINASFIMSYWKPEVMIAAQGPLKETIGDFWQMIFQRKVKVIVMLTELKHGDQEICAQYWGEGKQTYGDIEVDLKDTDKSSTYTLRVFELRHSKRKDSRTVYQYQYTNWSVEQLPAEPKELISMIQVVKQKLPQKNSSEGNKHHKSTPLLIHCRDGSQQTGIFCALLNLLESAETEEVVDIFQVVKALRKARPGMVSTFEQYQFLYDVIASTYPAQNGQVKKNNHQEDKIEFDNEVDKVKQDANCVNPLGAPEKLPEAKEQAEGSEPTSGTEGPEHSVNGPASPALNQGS

[27] = Inhibitory activity against PSPTase
Procedure, shortened: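 Human GST-Cdc25A fusion protein, with each batch calibrated for linear dephosphorylation of fluorescein diphosphate over 20 min. Run 15 min at 25 °C in the dark and stopped with sodium orthovanadate. Fluorescein monophosphate read at ex 485/em 530 nm. IC50 from at least two independent determinations, each in triplicate; variation from the mean within ±20%.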

C/C(=C\CCCC#N)[C@H]1CC[C@]2(C)[C@@H]([C@H](C)CCCC(C)C)CC[C@H]2[C@@H]1CC(=O)O
GI50 (A549; Homo sapiens, A549): 7.33 µM | GI50 (COLO 205; Homo sapiens, COLO 205): 5.92 µM | IC50 [1]: 9.3 µM | IC50 [2]: 2.5 µM | GI50 (HT-29 [3]): 6.49 µM | GI50 (HCC 2998; Homo sapiens, HCC 2998): 4.31 µM | GI50 (LOX IMVI; Homo sapiens, LOX IMVI): 5.91 µM | GI50 (OVCAR-3 [4]): 6.77 µM | GI50 (NCI-H23; Homo sapiens, NCI-H23): 7.4 µM | GI50 (NCI-H522): 17.3 µM | GI50 (NCI/ADR-RES [5]): 6.44 µM | GI50 (OVCAR-8 [6]): 5.53 µM | GI50 (PC-3 [7]): 6.34 µM | GI50 (SN12C [8]): 7.73 µM | GI50 (SF-539): 10.5 µM | GI50 (SF-268): 16.6 µM | GI50 (SK-MEL-5; Homo sapiens, SK-MEL-5): 8.83 µM | GI50 (T47D [9]): 8.22 µM | GI50 (UO-31 [10]): 9.55 µM | GI50 (U-251): 5.53 µM | GI50 (786-0 [11]): 8.69 µM | GI50 (BT-549 (Homo sapiens) [12]): 5.75 µM | IC50 [13]: 13.2 µM

CC(C)CCCC(C)[C@H]1CC[C@H]2[C@H](CC(=O)O)[C@@H](C(C)CCCCC#N)CC[C@]12C (stereo in doubt; 22)
GI50 (786-0 [14]): 7.18 µM | GI50 (A549): 4.35 µM | GI50 (COLO 205): 5.55 µM | IC50 [15]: 1.9 µM | GI50 (HT-29 [16]): 5.18 µM | GI50 (HCC 2998): 4.77 µM | GI50 (LOX IMVI): 4.69 µM | GI50 (NCI-H23): 5.85 µM | GI50 (NCI/ADR-RES [17]): 8.2 µM | GI50 (OVCAR-8 [18]): 8.02 µM | GI50 (PC-3 [19]): 6.88 µM | GI50 (SN12C [20]): 6.46 µM | GI50 (SF-539): 5.01 µM | GI50 (SK-MEL-5): 7.71 µM | GI50 (UO-31 [21]): 8.74 µM | GI50 (U-251): 4.35 µM | GI50 (T47D [22]): 9.27 µM | GI50 (OVCAR-3 [23]): 5.19 µM | GI50 (BT-549 (Homo sapiens) [24]): 6.2 µM | IC50 [25]: 8.6 µM | IC50 [26]: 8.6 µM

C=C1[C@@H](O)[C@@H]2O[C@]3(CC[C@H](/C=C/[C@@H](C)[C@@H]4CC(C)=C[C@@]5(O[C@H](C[C@@](C)(O)C(=O)O)CC[C@H]5O)O4)O3)CC[C@H]2O[C@@H]1[C@@H](O)C[C@H](C)[C@H]1O[C@@]2(CCCCO2)CC[C@H]1C [OKADAIC ACID]
IC50 [27]: 0.049 µM
